Bioassay records: PubChem BioAssay, several laboratories
Rows were chosen to be rich in hits. Some 2.1% of all compounds tested hit in one or more screens of this group.
Hck-Nef inh – blocks Nef-activated human Hck kinase; P08631; Recombinant Hck-YEEI plus Nef, Z-Lyte FRET kinase assay; inhibition, % at 20 µM; 0.68% of 220,000 active;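 active = Hck-Nef kinase inhibition above about 50%, limit read from the data; inactive = inhibition below that limit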;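 also: 0% = DMSO with Hck plus Nef and 100% = Hck alone without Nef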
RanGTP-Imp inh – disruptors of Ran-importin-beta complex formation – biochemical, FRET, CFP-Ran, YFP-importin-beta, homogeneous, primary screen; cell-free CFP-Ran/YFP-importin-beta FRET ratio; inhibition, % (test concentration not listed); 1.1% of 300,000 active;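 active = more than half of the replicate wells show a fall in the fluorescence ratio signal beyond about 16%, limit read from the data, passing the limit was not always enough; inconclusive = exactly half of the replicate wells pass the set limit; inactive = fewer than half of replicates pass the limit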;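 also: 0% = DMSO wells and 100% = Ran loaded with GDP instead of GTP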
Runt-SMMHC FRET – blocks binding of human RUNX1 Runt domain to CBFb-SMMHC. Cerulean-Runt/Venus-CBFb-SMMHC FRET ratio 530/480, 1 h. 0.74% of 220,000 active. Q01196+Q13951. inhibition, % at 20 µM. AID 1434;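 active = mean inhibition across duplicate retests at 20 µM reaching about 50%, limit read from the data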;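 also: 0% = DMSO wells and 100% = wells with excess untagged CBFb-SMMHC; inhibitors lower the FRET ratio by blocking Runt binding to CBFb-SMMHC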
p97 inhibitor – inhibitors of human p97 ATPase; recombinant p97 ATPase, Kinase-Glo ATP luminescence, 3 h; 0.42% of 220,000 active; P55072; inhibition, % at 8 µM; in the data active = inhibition above about 15%;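 also: 0% = DMSO vehicle and 100% = wells lacking enzyme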
Target sequence (P55072 whole entry, looked up): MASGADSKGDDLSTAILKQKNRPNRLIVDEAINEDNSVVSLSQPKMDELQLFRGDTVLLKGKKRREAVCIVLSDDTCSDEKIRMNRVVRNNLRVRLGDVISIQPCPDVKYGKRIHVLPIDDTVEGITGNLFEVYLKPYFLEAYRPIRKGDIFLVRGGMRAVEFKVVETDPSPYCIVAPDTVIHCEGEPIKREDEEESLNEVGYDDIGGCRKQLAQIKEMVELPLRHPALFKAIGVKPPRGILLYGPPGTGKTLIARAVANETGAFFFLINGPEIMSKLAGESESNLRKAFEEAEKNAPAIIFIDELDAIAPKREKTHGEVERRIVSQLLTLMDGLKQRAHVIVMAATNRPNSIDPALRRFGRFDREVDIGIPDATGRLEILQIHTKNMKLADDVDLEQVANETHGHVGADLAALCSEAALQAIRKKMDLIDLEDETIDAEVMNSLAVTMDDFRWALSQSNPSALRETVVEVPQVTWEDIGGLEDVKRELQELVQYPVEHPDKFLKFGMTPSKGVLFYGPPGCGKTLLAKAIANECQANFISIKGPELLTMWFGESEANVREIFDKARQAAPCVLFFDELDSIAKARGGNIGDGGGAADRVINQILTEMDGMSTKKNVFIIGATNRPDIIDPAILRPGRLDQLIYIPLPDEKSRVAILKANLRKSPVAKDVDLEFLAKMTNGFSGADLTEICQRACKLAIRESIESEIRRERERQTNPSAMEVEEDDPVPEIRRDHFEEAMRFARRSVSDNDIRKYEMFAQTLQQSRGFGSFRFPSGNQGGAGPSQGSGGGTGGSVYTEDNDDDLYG
TbHK1 inh – T. brucei hexokinase 1 inhibition. recombinant TbHK1, G6PDH-coupled NADH A340. inhibition, % at 10 µM. 0.11% of 220,000 active;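 active = inhibition of 50% or more in the single-dose primary screen; inactive = inhibition below 50%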
Runt-CBFb FRET – Runt domain-CBFb interaction inhibition; Q01196+Q13951; Cerulean-Runt/Venus-CBFb FRET ratio 530/480, 1 h; inhibition, % at 20 µM; 0.46% of 220,000 active;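 active = inhibition over about 50% at 20 µM in the single-dose screen, limit read from the data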;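 also: 0% = DMSO wells and 100% = excess unlabeled CBFb competitor control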
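Buffer or medium: Tris pH 7.5 buffer with BSA. Assay system: Cerulean-labeled Runt domain protein. Amount: each fluorescent fusion protein 100 nM. Read-out basis: loss of energy transfer signal. Incubation: 1 h compound exposure, room temperature. Probe or stimulus: Venus-CBFb binding partner, 100 nM. Detection: FRET, excitation 422 nm, emission at 530 and 480 nm.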
Hck-Nef confirm – Hck-Nef kinase inhibition, confirmation; calls only at 10 µM; shares compounds with Hck-Nef inh; Recombinant Hck-YEEI:Nef, Z-Lyte FRET kinase assay; 28% of 1,300 active;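 active = average inhibition of at least 50%, with Z-scores no higher than 3 in both the phospho-tyrosine peptide and fluorescence counterscreens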
* marks the source's active call; other numbers are inactive results; i = inactive; ? = inconclusive; nt = no result shown; + = active, no number.

SMILES	Hck-Nef inh	RanGTP-Imp inh	Runt-SMMHC FRET	p97 inhibitor	TbHK1 inh	Runt-CBFb FRET	Hck-Nef confirm
Cc1[nH]nc2c1C(C1CC=CCC1)C(C#N)=C(N)O2 (stereo unspecified)	0	nt	1	-2	2	1	nt
O=c1cc(-c2ccc(O)c(O)c2)oc2cc(O)cc(O)c12	91*	-7	-80	nt	-13	10	+
Cc1ccc(NC2CCCN(C(=O)c3ccccc3-c3ncc[nH]3)C2)cc1C (stereo unspecified)	nt	-1	nt	nt	nt	nt	nt
COCC(C)OC(=O)/C(C#N)=C\c1coc2ccc(C)cc2c1=O (stereo unspecified)	98*	nt	-66	7	7	-43	+
COc1ccc(NC2CCCN(C(=O)c3cccc(N4CCNC4=O)c3)C2)cc1 (stereo unspecified)	nt	-1	nt	nt	nt	nt	nt
CCn1c(=S)[nH]c2scc(-c3cccs3)c2c1=O	15	?	5	-4	-2	6	nt
CCOC(=O)c1c(NC(=O)CCS(=O)(=O)c2ccccc2)sc2c1CCN(C(C)C)C2	nt	127*	nt	nt	nt	nt	nt
CC12C(=O)N(c3ccc(C(=O)N4CCOCC4)cc3)C(=O)C1C1c3ccccc3C2c2ccccc21 (stereo unspecified)	3	-4	7	4	-6	-3	nt
CCOC(=O)c1ccc(NC(=O)N2CCN(c3ccccc3OC)CC2)cc1	2	27*	-1	-3	0	2	nt
CCCN1C(=O)/C(=c2\sc3nc(=O)c(Cc4ccc(C)cc4)nn3c2=O)c2ccccc21	52*	3	-1	-2	-23	5	i
O=C1COc2ccc(C(=O)CSc3nc4ccccc4c(=O)n3-c3ccc(Cl)c(Cl)c3)cc2N1	64*	0	-4	6	4	-6	i
CCn1c(SCC(=O)N2CCOCC2)nc(O)cc1=O	1	0	3	-4	-1	2	nt
Cc1ccc(-c2nnc(-c3ccc(NC(=O)c4ccco4)cc3)o2)cc1	108*	5	-8	0	-33	-3	i
COc1ccccc1N1CCN(Cc2cccs2)CC1	0	8	0	-4	-9	2	nt
COc1c(-c2ccc(O)cc2)oc2cc(O)cc(O)c2c1=O	53*	nt	-7	nt	-15	1	i
CCC/C(O)=C1\C(=O)CCCC1=NCCc1c(C)[nH]c2ccccc12	19	-5	0	-5	3	0	nt
O=C(CSc1nc2ccccc2c(=O)n1Cc1ccccc1)Nc1ccc(Br)cc1C(=O)O	nt	1	nt	nt	nt	nt	nt
COC(=O)c1c(-c2ccccc2Cl)noc1/C=C/N(C)C	59*	1	1	3	-26	7	+
N#Cc1c(-c2cccs2)nc(SCc2ccc(Cl)cc2)[nH]c1=O	69*	-3	-11	-1	6	-1	+
O=C(CSc1nnc(CNC(=O)c2ccco2)o1)Nc1ccccc1	15	1	-2	-2	-3	1	nt
O=C1N=c2ccccc2=C1c1sc(Nc2ccc(O)cc2)nc1O	87*	nt	-3	8	20	-10	+
NC(=S)N/N=C/c1coc2ccc(Cl)cc2c1=O	66*	0	0	-1	-3	1	+
COc1cc(/C=C/C(=O)OCC(=O)Nc2ccc(C)cc2[N+](=O)[O-])ccc1O	60*	4	-6	-3	-25	-2	i
CCOC(=O)N1CCc2c(sc3nc4n(c(=O)c23)N=C(c2ccc(OC)cc2)CS4)C1	77*	8	0	0	-48	0	+
COc1ccc(-c2oc3ncnc(NCCCN4CCOCC4)c3c2-c2ccc(OC)cc2)cc1	94*	1	-8	-5	-28	-2	+
SMILES	Hck-Nef inh	RanGTP-Imp inh	Runt-SMMHC FRET	p97 inhibitor	TbHK1 inh	Runt-CBFb FRET	Hck-Nef confirm
CCOc1ccc(CNC(=O)CCCn2nc(C)c3c(C)n(-c4ccc(C)cc4)nc3c2=O)cc1	nt	1	nt	nt	nt	nt	nt
CCOC(=O)c1sc(N2N=C(C)C(N=Nc3cccc(C)c3)C2=O)nc1C (stereo unspecified)	100*	0	-8	-6	-17	-2	+
NS(=O)(=O)c1ccc(NC(=S)NCc2cccc(Cl)c2)cc1	0	0	-2	5	1	6	nt
S=C(NCCc1ccccc1)N1CCN(C2CCCCC2)CC1	1	?	1	-5	-7	1	nt
CN=c1scc(-c2ccco2)n1/N=C/c1ccc(O)c(O)c1	51*	-2	9	6	-19	7	i
O=C(CC1SC(=NCC2CCCO2)NC1=O)Nc1cc([N+](=O)[O-])ccc1Cl (stereo unspecified)	-30	-1	0	1	-3	1	nt
N#C/C(=C\c1ccc(OC(=O)c2cccs2)cc1)c1nc2ccccc2[nH]1	57*	6	-25	-2	13	0	+
Cc1cc(C(=O)COC(=O)c2cc(O)c3ccccc3c2O)c(C)n1CC1CCCO1 (stereo unspecified)	93*	nt	-30	6	-7	4	i
Cc1ccc(C(=O)Nc2ccccc2C(=O)O)cc1NC(=O)COc1c(C)cccc1C	17	5	-4	3	-1	-3	nt
CC(C)(C)OC(=O)NCCCCCc1nnc(SCC(=O)Nc2cccc(Cl)c2)o1	1	1	0	3	-3	-3	nt
CC1=NNC(=O)/C1=C\c1cn(-c2ccccc2)nc1-c1cccs1	99*	-3	-11	-1	-11	5	+
Cc1cc(C)c2nc(-c3ccccn3)cc(C(=O)Nc3ccc(S(=O)(=O)Nc4onc(C)c4C)cc3)c2c1	71*	-4	-14	2	3	3	+
CCOC(=O)CNc1c(-c2ccc(Cl)cc2)nc2cnccn12	-15	33*	60	-2	-8	28	nt
CCOC(=O)CC(=O)CSc1nc2c(cc1C#N)CCCCCC2	nt	14	50*	nt	nt	40	nt
COc1ccccc1-c1nc2ccccc2c(=O)n1NC(=O)c1cccs1	6	4	0	5	-6	0	nt
NC(=O)c1cc(Br)cc2c3c([nH]c12)CCCC3	58*	-1	-39	-4	-9	-7	+
O=C(NCC(c1ccco1)N1CCOCC1)c1c(F)cccc1F (stereo unspecified)	nt	0	nt	nt	nt	nt	nt
COC(=O)c1cc(S(=O)(=O)N2CCN(c3ccc(F)cc3)CC2)c[nH]1	nt	5	nt	nt	nt	nt	nt
C#CCn1c(=NC(=O)c2sc3ccccc3c2Cl)sc2cc(S(N)(=O)=O)ccc21	62*	3	-31	6	-32	-18	+
